The target of data set [1] is T1, Vasopressin V1b receptor (Homo sapiens, UniProt P47901).
T1 sequence (P47901 whole entry): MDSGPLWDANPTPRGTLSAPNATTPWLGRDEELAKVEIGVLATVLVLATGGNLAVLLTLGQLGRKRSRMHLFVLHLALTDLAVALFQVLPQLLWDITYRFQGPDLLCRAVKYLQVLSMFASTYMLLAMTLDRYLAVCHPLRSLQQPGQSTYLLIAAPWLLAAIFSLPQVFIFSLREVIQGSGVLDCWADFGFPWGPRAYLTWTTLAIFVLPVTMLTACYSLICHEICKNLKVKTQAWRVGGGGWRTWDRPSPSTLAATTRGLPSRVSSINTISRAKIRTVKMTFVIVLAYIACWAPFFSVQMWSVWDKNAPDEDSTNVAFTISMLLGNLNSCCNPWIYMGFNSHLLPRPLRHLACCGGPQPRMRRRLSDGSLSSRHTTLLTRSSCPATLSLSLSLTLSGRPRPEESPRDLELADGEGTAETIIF
Kind of data set: Displacement of [3H]AVP from human vasopressin V1b receptor expressed in CHO cells co-expressing VIP-luciferase by scintillation counting-based whole cell binding assay. Summed up:
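Whole-cell binding in CHO cells stably expressing human V1b (VIP-luciferase line), grown at 37 °C, 5% CO2 in DMEM/F12 with 10% FBS and 0.4 mg/mL G418. Seeded at 30,000 cells, cultured overnight, washed with PBS. Serially diluted compound with 5 nM [3H]-AVP (final) in PBS, 10 mM MgCl2, 0.1% BSA, 1% DMSO, 30 min at room temperature. Wells washed, dried, scintillation counted.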
(In general: Displacement assays read how much labelled ligand stays bound in the presence of the test substance.)

Data set [2] in a line: Intrinsic clearance in human liver microsomes.
The nature of data set [3]: Apparent permeability of the compound from apical to basolateral side in human Caco2 cell membrane. The note with it: Caco-2. A general note: Caco-2 monolayers are a common model of the intestinal barrier.
Data set [4] can be described thus: Clearance in Wistar rat at 1 mg/kg, iv. In kind it is ADME, organism-based. Also on record: dose 1 mg/kg, route intravenous. The note with it: in vivo. Summed up: (§1)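 Male Wistar rats. iv dose 1 mg/kg in 10% (v/v) DMA in water. po dose 5 mg/kg in 5% (v/v) mulgofen in saline. Oral AUC reported as AUCt, iv AUC as AUCinf. Values given as mean ± spread.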
Data set [5] is described as follows: Elimination half life in Wistar rat at 1 mg/kg, iv. In kind it is ADME, organism-based. The note with it: in vivo, read-out: beta t1/2 (converted). Also on record: dose 1 mg/kg, route intravenous. Summed up: as §1
Data set [6] is described as follows: Volume of distribution at steady state in Wistar rat at 1 mg/kg, iv. Further details: dose 1 mg/kg, route intravenous. In kind it is ADME, organism-based. The conditions noted are these: in vivo, read-out: Vdss. An outline of the steps: as §1
The nature of data set [7]: AUC (infinity) in Wistar rat at 1 mg/kg, iv. The note with it: plasma. Also on record: time infinity, dose 1 mg/kg, route intravenous. In kind it is ADME, organism-based. An outline of the steps: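 Male Wistar rats given a single intravenous dose of 1 mg/kg in 10% (v/v) DMA in water. AUC taken to infinity from plasma concentrations. Value reported as mean ± variability.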

The nature of data set [8]: AUCt in Wistar rat at 5 mg/kg, po. In kind it is ADME, organism-based. Also on record: dose 5 mg/kg, route oral. The note with it: plasma. Summed up: as §1
Data set [9] can be described thus: Oral bioavailability in Wistar rat at 5 mg/kg, po. In kind it is ADME, organism-based. The note with it: in vivo. Summed up:
as §1

Data set [10] addresses T2, Vasopressin V1b receptor (Homo sapiens) (UniProt P47901).
T2 sequence (whole entry): T1 sequence (P47901 whole entry)
Briefly: Antagonist activity at human vasopressin V1b receptor expressed CHO cells co-expressing VIP-luciferase assessed as reporter gene linked AVP-mediated intracellular calcium mobilization. In kind it is functional, cell-based.

The species entered for data set [11] is Homo sapiens. Kind of data set: Selectivity ratio for human vasopressin V1b receptor over human vasopressin V1a receptor.
The species entered for data set [12] is Homo sapiens. Briefly: Selectivity ratio for human vasopressin V1b receptor over human vasopressin V2 receptor.
Data set [13] is filed under the species Homo sapiens. Kind of data set: Selectivity ratio for human vasopressin V1b receptor over human oxytocin receptor.
Data set [14] can be described thus: Inhibition of human Cytochrome P450. In kind it is ADME.
Data set [15] deals with Rattus norvegicus. Briefly: Reduction in desmopressin/CRH-induced ACTH release in po dosed rat hyphalamic-pituitary-adrenal hyperactivity model. In kind it is functional, organism-based. An outline of the steps:
(§2)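 Rats dosed orally with compound or vehicle (5% mulgofen in saline) at T=0. CRH (0.3 µg/kg) or PBS given iv via jugular catheter at T+100 min. dDAVP (0.5 mg/kg) or PBS given iv at T+120 min. 0.5 ml blood taken at T+130 min, kept on ice, centrifuged at 4 °C, plasma stored at -40 °C. ACTH measured by ELISA, drug level by mass spectrometry.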

Data set [16] deals with Rattus norvegicus. Briefly: Reduction in desmopressin-induced ACTH release in rat hyphalamic-pituitary-adrenal hyperactivity model at 10 mg/kg, po. In kind it is functional, organism-based. Further details: dose 10 mg/kg. Summed up:
as §2

A short description of data set [17]: Apparent permeability of the compound from basolateral to apical side in human Caco2 cell membrane. The conditions noted are these: Caco-2. In kind it is ADME, cell-based.

Active and inactive are the calls of the source. The calls are words filed in the database; no cut-off is given here. Where only a bound is given, the exact number is not on record here.

In the case of `O=C(Cn1c(-c2ccccc2)nc2ccc(-c3ccc(CN4CCOCC4)cc3)cc2c1=O)NCC1CC1`, the IC50 (usually the concentration at which inhibition is half-maximal) in data set [1] was more than 20000 nM.
For the compound `COc1cc(-c2nc3ccc(-c4cccc(CN(C)C)c4)cc3c(=O)n2CC(=O)NC(C)C)ccc1F`, the IC50 was 1 nM in data set [1] and more than 17 µM in [14]. For the same compound, the microsomal CLint (usually a measure of how fast metabolising enzymes remove a compound, apart from limits set by blood flow) in data set [2] is less than 12 µL/min/mg. The Papp A→B – broadly, how fast a substance crosses the layer from the apical side – in [3] turned out to be 6.8 ×10⁻⁶ cm/s. In addition, the clearance (usually the rate of elimination divided by the concentration) in data set [4] stood at 40.2 mL/min/kg. In addition, the half-life in [5] is 96.6 min. Further, the Vd in data set [6] came out at 4.85 L/kg. The AUC(0-inf) – broadly, total exposure, with the tail of the curve extrapolated – in data set [7] was found to be 441 ng·h/mL. Further, the AUC(0-t) (as a rule, the area under the concentration-time curve up to a stated or last time point) in data set [8] is 930 ng·h/mL. Moreover, the bioavailability (in general, the share of a dose that reaches the circulation, judged against a reference dose that is usually intravenous) in data set [9] came out at 45%. Moreover, the outcome in data set [10] was Active. The fold change (FC) in data set [11], in [12] and in [13] was more than 10000 each time. Besides, in [15], the inhibition entry was “Dose-dependent effect”. Further, the inhibition result in [16] is “Active”. For the same compound, the Papp B→A – broadly, how fast a substance crosses the layer from the basolateral side – in [17] turned out to be 9.1 ×10⁻⁶ cm/s.
Turning to `COc1cccc(-c2nc3ccc(-c4cc(CN(C)C)ccc4F)cc3c(=O)n2CC(=O)NC(C)C)c1`, the IC50 in data set [1] was found to be 7 nM. In data set [2], this compound had a microsomal CLint of 58 µL/min/mg. Besides, the Papp A→B in [3] came to 12.1 ×10⁻⁶ cm/s. Further, in data set [17], the Papp B→A stood at 23.3 ×10⁻⁶ cm/s.
Compound `O=C(Cn1c(-c2ccccc2)nc2ccc(-c3cccc(CN4CCOCC4)c3)cc2c1=O)NCC1CC1` registered an IC50 in data set [1] of 79 nM.
Still for that read-out and setting: in the case of `CC(C)(C)NC(=O)Cn1c(-c2ccccc2)nc2ccc(-c3cccc(CN4CCC4)c3)cc2c1=O` it was 187 nM; in that of `CC(C)NC(=O)Cn1c(-c2cccc(Cl)c2)nc2ccc(-c3cccc(CN(C)C)c3)cc2c1=O`, 19 nM; in that of `CNCc1cccc(-c2ccc3nc(-c4ccccc4)n(CC(=O)NCC4CC4)c(=O)c3c2)c1`, 320 nM.
Take `NCc1cccc(-c2ccc3nc(-c4ccccc4)n(CC(=O)NCC4CC4)c(=O)c3c2)c1`: the IC50 in data set [1] was found to be 1200 nM.
On the same count and under the same terms, the same measure for `O=C(Cn1c(-c2ccccc2)nc2ccc(-c3cccc(CN4CCC4)c3)cc2c1=O)NCC1CC1`: 275 nM; for `COc1cccc(-c2nc3ccc(-c4cc(CN(C)C)ccn4)cc3c(=O)n2CC(=O)NC(C)C)c1`: 52 nM.
Take `COc1cccc(-c2nc3ccc(-c4cccc(CN(C)C)c4)cc3c(=O)n2CC(=O)NC(C)C)c1`: the IC50 in data set [1] came out at 9 nM. The compound also yielded a microsomal CLint in data set [2] of 45 µL/min/mg.
Compound `COc1cccc(-c2nc3ccc(-c4cccc(CN5CCC5)c4)cc3c(=O)n2CC(=O)NC(C)C)c1` returned an IC50 in data set [1] of 46 nM.
On the same count and under the same terms, the same measure for `O=C(Cn1c(-c2ccccc2)nc2ccc(-c3cccc(CN4CCCC4)c3)cc2c1=O)NCC1CC1`: 388 nM; for `CC(C)CNC(=O)Cn1c(-c2ccccc2)nc2ccc(-c3cccc(CN4CCC4)c3)cc2c1=O`: 1040 nM; for `COc1cccc(-c2nc3ccc(-c4ccc(CN(C)C)s4)cc3c(=O)n2CC(=O)NC(C)C)c1`: 500 nM.
Same read-out and setting: in the case of `CCCNC(=O)Cn1c(-c2ccccc2)nc2ccc(-c3cccc(CN4CCC4)c3)cc2c1=O` it was 2350 nM; in that of `O=C(Cn1c(-c2ccccc2)nc2ccc(-c3cccc(CN4CCC4)c3)cc2c1=O)NC1CC1`, 2550 nM.
Still for that read-out and setting: in the case of `CCN(CC)Cc1cccc(-c2ccc3nc(-c4ccccc4)n(CC(=O)NCC4CC4)c(=O)c3c2)c1` it was 540 nM.
In data set [1], `O=C(Cn1c(-c2ccccc2)nc2ccc(-c3ccc(CN4CCCCC4)cc3)cc2c1=O)NCC1CC1` displayed an IC50 of more than 20000 nM.
Consider `O=C(Cn1c(-c2ccccc2)nc2ccc(-c3cccc(CN4CCC4)c3)cc2c1=O)NC1CCCC1`, for which the IC50 in data set [1] turned out to be 238 nM. This lies in the sub-micromolar range.
In [1], `COc1cccc(-c2nc3ccc(-c4ccc(CN(C)C)o4)cc3c(=O)n2CC(=O)NC(C)C)c1` returned an IC50 of 700 nM.
Compound `COCCNCc1cccc(-c2ccc3nc(-c4ccccc4)n(CC(=O)NCC4CC4)c(=O)c3c2)c1` gave an IC50 in data set [1] of 642 nM.
On the same count and under the same terms, the same measure for `COc1cccc(-c2nc3ccc(-c4cccc(CN(C)C)n4)cc3c(=O)n2CC(=O)NC(C)C)c1`: 37 nM.
Still for that read-out and setting: the same measure for `COc1ccccc1-c1nc2ccc(-c3cccc(CN4CCC4)c3)cc2c(=O)n1CC(=O)NC(C)C`: 610 nM.
The same measure, in the same setting: the same measure for `CN(C)Cc1cccc(-c2ccc3nc(-c4ccccc4)n(CC(=O)NCC4CC4)c(=O)c3c2)c1`: 314 nM.
The compound `CC(C)NC(=O)Cn1c(-c2ccccc2)nc2ccc(-c3cccc(CN4CCC4)c3)cc2c1=O` registered an IC50 in [1] of 397 nM. This IC50 and that of the compound before are within 1.5-fold of each other.
Take `O=C(Cn1c(-c2ccccc2)nc2ccc(-c3ccccc3CN3CCOCC3)cc2c1=O)NCC1CC1`: in [1], the IC50 was more than 20000 nM.
On the same count and under the same terms, the same measure for `CC(C)NC(=O)Cn1c(-c2cccc(Cl)c2)nc2ccc(-c3cccc(CN4CCC4)c3)cc2c1=O`: 60 nM; for `COc1cccc(-c2nc3ccc(-c4cccc(CN5CCCCC5)c4)cc3c(=O)n2CC(=O)NC(C)C)c1`: 2 nM; for `CC(C)NC(=O)Cn1c(-c2cccc(Cl)c2)nc2ccc(-c3cccc(CN4CCCCC4)c3)cc2c1=O`: 9 nM.
The compound `O=C(Cn1c(-c2ccccc2)nc2ccc(-c3ccccc3CN3CCCCC3)cc2c1=O)NCC1CC1` gave an IC50 in data set [1] of more than 20000 nM.
As to `O=C(Cn1c(-c2ccccc2)nc2ccc(-c3cccc(CN4CCCCC4)c3)cc2c1=O)NCC1CC1`, the IC50 in [1] was 60 nM.
`COc1cccc(-c2nc3ccc(-c4cncc(CN(C)C)c4)cc3c(=O)n2CC(=O)NC(C)C)c1` had an IC50 in data set [1] of 77 nM. The IC50 values of the last two compounds are within 1.5-fold of each other.

For the origin of these results see ChEMBL document CHEMBL1777690, “Synthesis and SAR studies of novel 2-(6-aminomethylaryl-2-aryl-4-oxo-quinazolin-3(4H)-yl)acetamide vasopressin V1b receptor antagonists” (Bioorg Med Chem Lett, 2011).
